A selection: hits, their analogues and other compounds. The true share with any hit is near 2.4%.
NadD inh: inhibitors of S. aureus NadD, primary screen, biochemical, colorimetric, uHTS; Nicotinate-nucleotide adenylyltransferase NadD (Staphylococcus aureus N315); purified NadD enzyme, colorimetric absorbance read-out; inhibition, % at 20 µM; actives 0.78% (n = 360,000); AID 602399, 2012; in the data active = inhibition above about 26%
LMPTP block: LMPTP phosphatase inhibitors, primary screen, biochemical, fluorescence intensity, uHTS; actives 0.22% (n = 360,000); inhibition, % at 20 µM; recombinant LMPTP-A, OMFP fluorogenic substrate;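 active = compounds that cut the enzyme signal by at least half of the control window in the single-dose screen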
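Buffer or medium: Bis-Tris pH 6.0, DTT, detergent; Assay system: LMPTP-A enzyme; Quantity: 0.625 nM enzyme; Detection: endpoint fluorescence intensity; Times: 50 min dark incubation at room temperature; Controls: substrate-only low control, DMSO enzyme-plus-substrate high control; Doses: single 20 µM dose; Read-out: percent inhibition versus substrate-only and uninhibited controls; Reagent: 400 µM OMFP.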
DNMT1 inh: human DNMT1 methyltransferase inhibitors, primary screen, biochemical, molecular beacon, fluorescence, HinP1I cleavage, uHTS; DNA (cytosine-5)-methyltransferase 1 (Homo sapiens), P26358; inhibition (reported as % activation of signal), % at 10 µM; actives 0.83% (n = 360,000); AID 588458, 2011; in the data active = inhibition above about 50%
Target sequence (P26358 504-1616 limits assumed): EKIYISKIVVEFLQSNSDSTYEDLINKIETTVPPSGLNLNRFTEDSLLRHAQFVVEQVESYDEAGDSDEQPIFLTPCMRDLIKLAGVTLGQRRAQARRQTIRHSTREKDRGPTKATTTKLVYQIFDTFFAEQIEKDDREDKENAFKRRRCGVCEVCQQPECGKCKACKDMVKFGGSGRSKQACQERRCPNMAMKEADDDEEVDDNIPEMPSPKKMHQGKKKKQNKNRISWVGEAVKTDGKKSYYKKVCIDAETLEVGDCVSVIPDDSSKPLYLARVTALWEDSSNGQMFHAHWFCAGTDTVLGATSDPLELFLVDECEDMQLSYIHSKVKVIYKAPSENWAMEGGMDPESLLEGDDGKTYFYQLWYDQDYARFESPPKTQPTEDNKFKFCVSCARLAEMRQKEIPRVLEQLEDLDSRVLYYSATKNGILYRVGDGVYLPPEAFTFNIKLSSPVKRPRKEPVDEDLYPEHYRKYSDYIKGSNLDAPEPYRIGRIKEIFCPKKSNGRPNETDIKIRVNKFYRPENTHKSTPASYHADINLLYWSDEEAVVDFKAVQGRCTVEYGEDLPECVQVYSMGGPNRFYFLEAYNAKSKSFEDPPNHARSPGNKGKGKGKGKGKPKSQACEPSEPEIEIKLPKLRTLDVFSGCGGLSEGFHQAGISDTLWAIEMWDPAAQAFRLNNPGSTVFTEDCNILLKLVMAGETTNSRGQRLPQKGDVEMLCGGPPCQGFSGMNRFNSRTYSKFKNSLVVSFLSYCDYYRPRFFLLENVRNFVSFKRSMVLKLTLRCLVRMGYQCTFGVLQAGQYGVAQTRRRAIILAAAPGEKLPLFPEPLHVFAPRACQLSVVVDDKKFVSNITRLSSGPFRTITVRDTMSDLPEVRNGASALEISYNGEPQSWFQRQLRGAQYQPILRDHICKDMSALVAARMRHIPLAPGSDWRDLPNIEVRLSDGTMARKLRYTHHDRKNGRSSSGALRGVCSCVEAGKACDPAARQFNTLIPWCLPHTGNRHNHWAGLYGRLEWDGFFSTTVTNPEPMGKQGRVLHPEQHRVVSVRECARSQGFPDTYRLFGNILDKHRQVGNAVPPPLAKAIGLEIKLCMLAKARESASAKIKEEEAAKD
STEP block: STEP phosphatase inhibitors, primary screen, biochemical, fluorescence intensity, uHTS | Tyrosine-protein phosphatase non-receptor type 5 (Homo sapiens), P54829 | recombinant STEP, OMFP fluorogenic substrate | inhibition, % at 20 µM | actives 0.25% (n = 360,000) | AID 588621, 2011;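 active = inhibition at 20 µM, scaled per plate between control wells, above about 37%, limit read from the data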
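Also added – OMFP at 25 µM · Test system – STEP tyrosine phosphatase · Technique – FITC-channel fluorescence of OMFP product · Schedule – 20 min at room temperature, dark · Evaluation – control-normalized % inhibition with plate pattern correction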
SUMO1 PPI mod: modulators of SUMO1 protein-protein interactions, primary screen, biochemical, uHTS. SUMO1 binding to a labelled peptide, TR-FRET, 1 h. inhibition, % at 20 µM. actives 0.33% (n = 360,000). Small ubiquitin-related modifier 1 (Homo sapiens), P63165; in the data active = inhibition above about 37%
Scp1 inh: Scp-1 phosphatase inhibitors, primary screen, biochemical, colorimetric, uHTS | Recombinant Scp1, phosphopeptide, malachite green phosphate absorbance | actives 0.88% (n = 340,000) | inhibition, % at 20 µM | Carboxy-terminal domain RNA polymerase II polypeptide A small phosphatase 1 (Homo …;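 active = inhibition above about 50% at 20 µM, limit read from the data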
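Assay system: SCP-1 catalytic fragment, aa 76-261 | Buffer or medium: Tris acetate buffer pH 5.5 with MgCl2 and Tween-20 | Compound: One concentration, 20 µM, with 1.0% DMSO | Also added: Phospho 17-mer peptide substrate | Signal: Absorbance at 630 nm | Incubation: 45 min enzyme reaction at room temperature | Measure: % inhibition of SCP-1 phosphate liberation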
NadD inh conf: inhibitors of S. aureus NadD, confirmation, biochemical, colorimetric, single concentration | shares compounds with NadD inh | purified S. aureus NadD, colorimetric enzyme assay | inhibition, % at 20 µM | actives 13% (n = 2,000) | AID 624309, 2012; in the data active = inhibition mostly above about 42%, no sharp cut-off; inactive = mostly below about 42%
Of the large screens only hits and unclear results are named; the others gave an inactive call (follow-up assays come after a bar, where shown).

CC1CC2=C(NC(=S)NC2c2ccccc2F)/C(=C/c2ccccc2F)C1 (stereo unspecified)	NadD inh 32 | NadD inh conf inactive
CCC(CC)c1nnc(NC(=O)CSCC(=O)Nc2cc(C)on2)s1	none
O=c1ccn(Cc2ccccc2)c2ccccc12	none
CCOc1ccc(-c2nnc(NC(=O)c3ccc(OCC(C)C)c(OC)c3)o2)cc1	NadD inh 37 | NadD inh conf inactive
Cc1sc2nc(CN3CCCC3)nc(N3CCN(S(=O)(=O)c4cccc(F)c4)CC3)c2c1C	NadD inh 30 | NadD inh conf inactive
O=C1CCCC2=C1C(c1ccco1)Nc1ccc(C(=O)c3ccccc3)cc1N2 (stereo unspecified)	NadD inh 35.3 | NadD inh conf inactive
CCN(C(=O)COC(=O)c1c(C)nn(-c2ccccc2)c1C)C1CCS(=O)(=O)C1 (stereo unspecified)	none
O=C(Nc1ccc2oc(-c3ccccc3)nc2c1)c1ccc2c(c1)OCCO2	none
NC(=S)N/N=C/c1ccc(-c2cc(Cl)ccc2Cl)o1	NadD inh 43 | NadD inh conf inactive
C=CCN1CCc2nc(N)sc2CC1	NadD inh 30 | NadD inh conf inactive
CCN1C(=NCCc2ccccn2)N[C@@H](c2cccc(F)c2)C(C(=O)OC)=C1C	none
COc1c(Br)cc(Br)cc1/C=N/NC(=O)c1ccncc1	none
O=C(Cc1ccc(-n2c(=O)c3ccccc3n(Cc3ccccc3F)c2=O)cc1)NCC1CCCO1 (stereo unspecified)	none
COc1cccc(/C=N/N2CCN(C)CC2)c1	none
CCc1ccccc1NC(=O)Nc1c(C)n(C)n(-c2ccccc2)c1=O	none
CCS(=O)(=O)c1ccc(N=Nc2ccc(O)c3ncccc23)c(OC)c1	none
CCOc1ccc(CCN2C(=S)N([C@@H](Cc3ccc(O)cc3)CN3CCCC3CN3C(=S)NC[C@@H]3Cc3ccc(O)cc3)C[C@@H]2CC(C)C)cc1 (stereo partly specified)	NadD inh 43 | NadD inh conf inactive
Cc1ccc(-n2c(O)c(C=Nc3ccccc3-c3n[nH]c(=S)[nH]c3=O)c3ccccc3c2=O)cc1C	NadD inh 39 | NadD inh conf 62
CC(C)(C)c1ccc(-n2ncc3c2CCCC3NC(=O)CCN2CCCCC2=O)cc1 (stereo unspecified)	none
NC(=S)N/N=C/c1ccc(-c2cc(Cl)cc(Cl)c2)o1	NadD inh 38 | NadD inh conf inactive
O=C(NCc1ccc(F)cc1)C(Cc1ccccc1)NS(=O)(=O)c1cccs1 (stereo unspecified)	none
CC(C)(C)OC(=O)NCc1ccc(NC(=O)c2nc[nH]c2C(=O)NCCN(CCNC(=O)c2[nH]cnc2C(=O)Nc2ccc(CNC(=O)OC(C)(C)C)cc2)CCNC(=O)c2[nH]cnc2C(=O)Nc2ccc(CNC(=O)OC(C)(C)C)cc2)cc1	NadD inh 43 | NadD inh conf inactive
Oc1c(I)cc(I)c2cccnc12	NadD inh 45.6 | NadD inh conf inactive
COc1cc2nc(/C=C/c3ccc(N(C)C)cc3)sc2cc1SC	none
O=C(NC(=S)Nn1cnc2c(cnn2-c2ccccc2)c1=O)c1ccc(Oc2ccccc2)cc1	NadD inh 42 | NadD inh conf inactive
CCOc1ccc(CCN2C(=S)N([C@@H](Cc3ccccc3)CN3CCC[C@@H]3CN3C(=S)NC[C@@H]3Cc3ccc(O)cc3)C[C@@H]2CC(C)C)cc1	NadD inh 31 (no result: Scp1 inh) | NadD inh conf inactive
Cc1cc(C)c2c(n1)sc1c(=O)[nH]c(SCc3ccccc3)nc12	NadD inh 29 | NadD inh conf inactive
Nc1cc2nc[nH]c2cc1N	NadD inh 39 | NadD inh conf inactive
COC(=O)c1ccccc1NC(=O)Nc1cccc(C)n1	none
CCCc1cc(=O)[nH]c(SCC(=O)N2N=C(c3ccc(Cl)cc3)CC2c2ccco2)n1 (stereo unspecified)	NadD inh 35 | NadD inh conf 50
c1ccc(-c2ccc(CN3C[C@@H]4C(c5ccccc5)C5(c6cccnc6)CC4(C5)[C@H]3c3ccccc3)cc2)cc1 (stereo partly specified)	NadD inh 52 | NadD inh conf inactive
COc1cccc(-c2nnc(NC(=O)c3ccc4ncsc4c3)o2)c1	NadD inh 31 | NadD inh conf inactive
CCOC(=O)c1c(NC(=O)CSc2nnc(-c3c[nH]c4ccccc34)n2CCOC)sc2c1CCCC2	NadD inh 33.6 | NadD inh conf inactive
COc1ccc(/C=N\NS(=O)(=O)c2ccc(Br)cc2)cc1COc1ccccc1[N+](=O)[O-]	NadD inh 46 | NadD inh conf inactive
COc1ccccc1C(=O)Nc1ccc(Oc2nnc(-c3ccc(C)cc3)c3ccccc23)cc1	NadD inh 52 | NadD inh conf inactive
CCCCCCc1cc2cc(S(=O)(=O)c3ccc(Cl)cc3)c(=O)oc2cc1O	NadD inh 36 | NadD inh conf inactive
CC(C)(Sc1ccc(CCN(CCCCC2CCCCC2)C(=O)NC2CCCCC2)cc1)C(=O)O	NadD inh 46 | NadD inh conf inactive
COc1ccc(C(=O)Nc2ccc(S(=O)(=O)N3CCCC3)cc2)cc1	none
O=C(CC1OC(=O)c2ccccc21)Nc1cc(Cl)ccc1N1CCCC1 (stereo unspecified)	NadD inh 31.8 | NadD inh conf inactive
COc1ccc([C@H]2CC(=O)C=C(c3ccc4c(c3)OCO4)C2)cc1OC	none

Screening data as filed in PubChem.
